# Results of several laboratories.
# Lines come from different studies, so protocols differ.
# Target: Interleukin-1 receptor-associated kinase 3 (IRAK3, Homo sapiens, UniProt Q9Y616)
# Residues used in one study (Q9Y616 1-596): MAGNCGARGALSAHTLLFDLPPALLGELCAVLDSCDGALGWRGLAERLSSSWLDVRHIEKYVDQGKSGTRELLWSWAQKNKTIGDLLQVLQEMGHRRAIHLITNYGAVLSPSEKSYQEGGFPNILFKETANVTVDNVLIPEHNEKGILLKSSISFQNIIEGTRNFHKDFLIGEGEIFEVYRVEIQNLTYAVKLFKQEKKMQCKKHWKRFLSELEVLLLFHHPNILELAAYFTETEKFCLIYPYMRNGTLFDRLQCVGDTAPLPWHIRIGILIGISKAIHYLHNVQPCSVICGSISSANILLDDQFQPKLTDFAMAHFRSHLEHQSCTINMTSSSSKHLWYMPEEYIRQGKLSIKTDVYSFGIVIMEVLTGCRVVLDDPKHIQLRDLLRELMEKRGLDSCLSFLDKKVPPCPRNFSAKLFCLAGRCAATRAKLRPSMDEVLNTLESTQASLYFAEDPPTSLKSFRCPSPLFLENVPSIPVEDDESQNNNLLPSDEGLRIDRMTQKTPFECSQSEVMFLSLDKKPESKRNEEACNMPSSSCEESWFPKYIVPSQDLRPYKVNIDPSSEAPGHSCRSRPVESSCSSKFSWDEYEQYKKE
SMILES,observed,technique,tested at,remaining binding
F[C@@H]1CCN(c2nccc(-c3cnn4ncccc34)n2)C1,binding,,1 µM,100%
COc1ncc2cc3ccccc3nc2c1C#N,cell-free assay,competition with immobilised ligand,5 µM,94%
COc1cnc(Nc2cccc(S(N)(=O)=O)c2)nc1N1CCN(c2ccccc2)C(=O)C1,binding,competition with immobilised ligand,1 µM,100%
C[C@@H](c1ccc(-n2cnc3c(N)ncnc32)cc1)N1CCc2nn(C)c(Cc3ccccc3)c2C1=O,binding,competition with immobilised ligand,0.1 µM,79%
O=C(NCc1ncc(C(F)(F)F)cc1Cl)c1ccc2c(c1)C1(CCS(=O)(=O)CC1)[C@H](C1CC1)N2S(=O)(=O)c1ccc(F)cc1,cell-free assay,competition with immobilised ligand,1 µM,99%
O=C(Nc1c[nH]nc1C(=O)NC1CCNCC1)c1cc(F)cc(F)c1,binding,competition with immobilised ligand,1 µM,100%
COc1cnc(Nc2cccc(S(N)(=O)=O)c2)nc1N1CCN(c2ccccc2)CC1,binding,competition with immobilised ligand,1 µM,100%
CCN1CCN(Cc2ccc(C(=O)Nc3ccc(C)c(Oc4ccc5c(c4)CC(=O)N5)c3)cc2C(F)(F)F)CC1,binding,competition with immobilised ligand,1 µM,100%
N[C@@H]1CCN(c2nccc(-c3cnn4ncccc34)n2)C1,binding,,1 µM,100%
N#Cc1ccc(Nc2ccc3[nH]c(=O)[nH]c3c2)c(Cl)c1,cell-free assay,competition with immobilised ligand,1 µM,94%
O=C(c1ccc(Nc2ncc(Cl)c(-c3cc4ccccc4s3)n2)cc1)N1CCC(N2CCCC2)CC1,binding,competition with immobilised ligand,1 µM,6%
C[C@H](NC(=O)c1cnc2n1[C@](C)(Cc1ccc(C#N)cc1)C(=O)N2c1cc(Cl)c(F)c(Cl)c1)C(=O)NC1(c2ccccn2)CC1,cell-free assay,competition with immobilised ligand,1 µM,100%
O=C(c1ccc(Nc2nccc(-c3cc4ccccc4s3)n2)cc1)N1CCC(N2CCCC2)CC1,binding,competition with immobilised ligand,1 µM,14%
COc1ccnn2ncc(-c3ccnc(N(C)C)n3)c12,binding,,1 µM,91%
CCOCCn1cc(C(=O)Nc2ccc(-n3nc(-c4cccnc4)cc3C(F)(F)F)cn2)ccc1=O,cell-free assay,competition with immobilised ligand,1 µM,100%
c1cnn2ncc(-c3ccnc(N4CCC45COC5)n3)c2c1,binding,,1 µM,36%
CCCCN(CCCC)C(=O)CN1C[C@H](c2cc(OC)c3c(c2)OCO3)[C@@H](C(=O)O)[C@@H]1CC(C)(C)CCC,cell-free assay,competition with immobilised ligand,1 µM,100%
C[C@H]1CCN(c2nccc(-c3cnn4ncccc34)n2)C1,binding,,1 µM,52%
O=C(c1ccc(Nc2ncc(Cl)c(-c3ccc(Cl)s3)n2)cc1)N1CCC(N2CCCC2)CC1,binding,competition with immobilised ligand,1 µM,1.6%
Nc1cnc(N2CCc3cc(S(=O)(=O)Nc4c(F)cc(Cl)cc4F)cc(N4CCCC4=O)c32)nc1,cell-free assay,competition with immobilised ligand,1 µM,89%
